The text below walks through data of publication PMC7614192 (Biomedicine & pharmacotherapy = Biomedecine & …, 2022).

The test system of data set [1] is mouse model of multiple sclerosis. The settings on record: oral application; cited from earlier work.
Data set [2] concerns primary human lymphocytes. The settings on record: primary human lymphocytes in vitro; cited from earlier work.
In data set [3] the test system is activated human primary T cells (PBMC). Description: Cell division tracking using CFSE. Format: cell-based. The conditions noted are these: cyclotides, anti-CD3/anti-CD28 stimulated human PBMC, 72 h, n = 3. The gist of the method: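 PBMC at 5 × 10^6 cells/mL in PBS were labelled with CFSE (5 mM stock diluted 1/1000) for 10 min at 37 °C, and labelling was stopped by washing in complete medium. Cells (2 × 10^5) were activated with anti-CD3/anti-CD28 (100 ng/mL each) and cultured 72 h with test compound or CsA 4.16 μM. Proliferating cells were read by flow cytometry and normalised to the stimulated control. Mean ± SD, n = 3.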

Data set [4] concerns activated human PBMC / T lymphocytes. Description: Apoptosis and necrosis by annexin V and propidium iodide staining. Format: cell-based. The settings on record: cyclotides, annexin V-FITC/PI, n = 3. In outline: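 Donor PBMC (2 × 10^5) in RPMI 1640 with 10% heat-inactivated FBS and 2 mM L-glutamine at 37 °C, 5% CO2. Activated with anti-CD3 (HIT3) and anti-CD28 (28.6), 100 ng/mL each, then exposed to test compound. Annexin V-FITC/PI double staining by flow cytometry, normalised to the stimulated control. Camptothecin was the apoptosis control and Triton X-100 (0.5%) the necrosis control. Mean ± SD, n = 3, ANOVA/Dunnett.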

The subject of another data set is CD107a on CD8+ T cells. Description: CD8+ T cell degranulation. Format: cell-based, human. The settings on record: cyclotides; activated PBMC 24 h, PMA/ionomycin 4 h, MFI of CD107a, n = 3. The gist of the method: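 Anti-CD3/anti-CD28 (100 ng/mL each) activated PBMC (2 × 10^5) were treated with test compound, CsA (4.16 μM) or camptothecin (300 μM) for 24 h. They were then restimulated with PMA (50 ng/mL) and ionomycin (500 ng/mL) for 4 h. Staining used CD107a-PE with GolgiStop, read by flow cytometry. CD107a MFI is expressed relative to the stimulated control. n = 3.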

Data set [5] deals with activated human PBMC / T lymphocytes. Description: Cell cycle progression by DNA content. The class given is cell-based. The conditions noted are these: cyclotides, 72 h, PI staining, n = 3. The gist of the method: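 PBMC were activated with anti-CD3/anti-CD28 (100 ng/mL each) and incubated 72 h with test compound or CsA. Cells were washed, fixed and permeabilised in 70% ice-cold ethanol, then stained with PI plus RNase. Flow cytometry gave the share of living lymphocytes in each cell-cycle phase, reported as mean of three independent experiments.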

The subject of a further data set is CD25 on T lymphocytes. Description: CD25 activation marker detection. Format: cell-based, human. The settings on record: cyclotides; activated PBMC, 24 h, n = 3. In outline: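 PBMC (2 × 10^5) were stimulated with anti-CD3/anti-CD28 mAbs (100 ng/mL each) and exposed to test compound for 24 h. Controls were CsA 4.16 μM and camptothecin 300 μM. Stained with anti-CD25-PE plus anti-CD4-APC and read by flow cytometry. Result is the percentage of CD4+ and CD4− T cells expressing CD25, relative to the untreated stimulated control. n = 3, ANOVA/Dunnett.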

Regarding “T20K (GLPVCGETCVGGTCNTPGCKCSWPVCTRN; not fully specified; Kalata-B1 cyclic backbone; UniProt P56254 89-117, looked up, variant T20K)”, the clinical scores result in data set [1] is “significant delay and reductions in clinical scores”. Besides, the “effect on T cell proliferation” value in data set [2] was “inhibition of T cell proliferation”.
Consider “c-CGESCVFIPCFSSVIGCSCKNKVCYRNGVIP (bicyclic or more) [caripe 12]”, for which the “concentration with significant reduction in T cell proliferation” value in data set [3] turned out to be 30 µM. In data set [4], the “concentration with significant increase in the number of apoptotic cells” value (shortened to “concentration with significant increase”) was determined as 30 µM. Besides, in the data set with CD107a on CD8+ T cells, the “concentration with significant rise in degranulation levels (CD107a)” value (shortened to “concentration with significant rise”) stood at 3 µM. The “concentration with significant reduction in the number of cells in the G2-phase” value in data set [5] was 30 µM.
Turning to “c-CGESCVFIPCFSTVIGCSCKNKVCYRNGVIP (bicyclic or more) [caripe 10]”, in data set [3], the “concentration with significant reduction in T cell proliferation” value was determined as 10 µM. Besides, the “concentration with significant increase” value in data set [4] stood at 10 µM. Further, in the data set with CD107a on CD8+ T cells, the “concentration with significant reduction in CD107a levels” value was 10 µM. Also, the “concentration with significant reduction in the number of cells in the G2-phase” value in data set [5] turned out to be 10 µM. The “concentration with significant reduction of CD25 expression” value in the data set with CD25 on T lymphocytes came to 10 µM.
For the substance “c-CGESCVFIPCFTSVFGCSCKDKVCYRNGIP (bicyclic or more) [caripe 13]”, the “concentration with significant reduction in T cell proliferation” value in data set [3] worked out at 30 µM. Further, the “concentration with significant induction of necrosis” value in data set [4] is on record as 30 µM.
In the case of “c-CGESCVFIPCISTVIGCSCKKKVCYRNGVIP (bicyclic or more) [caripe 11]”, the “concentration with significant reduction in T cell proliferation” value in data set [3] was 30 µM. Moreover, the “concentration with significant increase” value in data set [4] is given as 10 µM. The “concentration with significant rise” value with CD107a on CD8+ T cells came to 3 µM. Besides, in data set [5], the “concentration with significant reduction in the number of cells in the G2-phase” value is 30 µM.
For the substance “c-CGESCVFIPCITAAIGCSCKKKVCYRNGVIP (bicyclic or more) [caripe 8]”, the “concentration with significant reduction in T cell proliferation” value in data set [3] was 10 µM. For the same substance, the “concentration with significant induction of necrosis” value in data set [4] is 10 µM. In the data set with CD107a on CD8+ T cells, the “concentration with significant reduction in CD107a levels” value is recorded as 10 µM and the “concentration with significant rise” value is recorded as 3 µM. For the same substance, the “concentration with significant reduction in the number of cells in the G2-phase” value in data set [5] was 30 µM. Moreover, in the data set on CD25 on T lymphocytes, the “concentration with significant reduction of CD25 expression” value is listed as 10 µM.
Regarding “cyclo-CGESCVFIPCTVTALLGCSCKNKVCYRNGIP (bicyclic or more) [caripe 7]”, the “concentration with significant reduction in T cell proliferation” value in data set [3] is 10 µM. Moreover, the “concentration with significant induction of necrosis” value in data set [4] worked out at 3 µM. Also, in the data set with CD107a on CD8+ T cells, the “concentration with significant reduction in CD107a levels” value is 10 µM. The “concentration with significant reduction in the number of cells in the G2-phase” value in data set [5] is 10 µM. Besides, the “concentration with significant reduction of CD25 expression” value in the data set on CD25 on T lymphocytes is on record as 10 µM.
